The species named for the assay is Rattus norvegicus. The assay can be described thus: In vitro antagonistic potency against release of luteinizing hormone (LH) from cultured rat pituitary cells. The settings on record: Pituitary gland cell, read-out: pA2 (converted). The class given is functional. In short, it runs like this:
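Cultured rat pituitary cells, agonist-stimulated LH release. pA2 is the negative log of the antagonist concentration that makes a 2-fold higher agonist concentration necessary to release LH. Compounds tested as TFA salts.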

For `CCNC(=O)[C@@H]1CCCN1C(=O)[C@H](CCCN=C(N)N)NC(=O)[C@H](CC(C)C)NC(=O)[C@@H](Cc1c[nH]c2ccccc12)NC(=O)[C@H](Cc1ccc(O)cc1)NC(=O)[C@H](CO)NC(=O)[C@@H](Cc1ccc(Cl)cc1)NC(=O)CCc1ccc(F)cc1`, the Kb was 0.0178 nM. For `CCNC(=O)[C@@H]1CCCN1C(=O)[C@H](CCCN=C(N)N)NC(=O)[C@H](CC(C)C)NC(=O)[C@@H](Cc1c[nH]c2ccccc12)NC(=O)[C@H](Cc1ccc(O)cc1)NC(=O)[C@H](CO)NC(=O)[C@@H](Cc1c[nH]c2ccccc12)NC(=O)c1cc2ccccc2[nH]1`, the Kb was 0.851 nM. `CCNC(=O)[C@@H]1CCCN1C(=O)[C@H](CCCN=C(N)N)NC(=O)[C@H](CC(C)C)NC(=O)[C@@H](Cc1ccc(Cl)cc1)NC(=O)[C@H](Cc1ccc(O)cc1)NC(=O)[C@H](CO)NC(=O)[C@H](Cc1c[nH]c2ccccc12)NC(=O)CCc1ccc(F)cc1`: the Kb is 0.00891 nM. For the compound `CCNC(=O)[C@@H]1CCCN1C(=O)[C@H](CCCN=C(N)N)NC(=O)[C@H](CC(C)C)NC(=O)[C@@H](Cc1c[nH]c2ccccc12)NC(=O)[C@H](Cc1ccc(O)cc1)NC(=O)[C@H](CO)NC(=O)[C@H](Cc1c[nH]c2ccccc12)NC(=O)Cc1ccccc1`, the Kb was 5.5 nM. For the compound `CCNC(=O)[C@@H]1CCCN1C(=O)[C@H](CCCN=C(N)N)NC(=O)[C@H](CC(C)C)NC(=O)[C@@H](Cc1c[nH]c2ccccc12)NC(=O)[C@H](Cc1ccc(O)cc1)NC(=O)[C@H](CO)NC(=O)[C@H](Cc1c[nH]c2ccccc12)NC(=O)CCc1ccc(C(F)(F)F)cc1`, the Kb was 0.955 nM. As to `CCNC(=O)[C@@H]1CCCN1C(=O)[C@H](CCCN=C(N)N)NC(=O)[C@H](CC(C)C)NC(=O)[C@@H](Cc1c[nH]c2ccccc12)NC(=O)[C@H](Cc1ccc(O)cc1)NC(=O)[C@H](CO)NC(=O)[C@H](Cc1c[nH]c2ccccc12)NC(=O)Cc1ccc(Cl)cc1`, the Kb was 5.5 nM. As for `CCNC(=O)[C@@H]1CCCN1C(=O)[C@H](CCCN=C(N)N)NC(=O)[C@H](CC(C)C)NC(=O)[C@@H](Cc1c[nH]c2ccccc12)NC(=O)[C@H](Cc1ccc(O)cc1)NC(=O)[C@H](CO)NC(=O)[C@H]1CCCN1C(=O)CCc1ccc(F)cc1`, the Kb was 2.4 nM.

Turning to `CCNC(=O)[C@@H]1CCCN1C(=O)[C@H](CCCN=C(N)N)NC(=O)[C@H](CC(C)C)NC(=O)[C@@H](Cc1c[nH]c2ccccc12)NC(=O)[C@H](Cc1ccc(O)cc1)N(C)C(=O)[C@H](CO)NC(=O)[C@@H](Cc1c[nH]c2ccccc12)NC(=O)CCc1ccc(F)cc1F`, the Kb is 0.01 nM. For the compound `CCNC(=O)[C@@H]1CCCN1C(=O)[C@H](CCCN=C(N)N)NC(=O)[C@H](CC(C)C)NC(=O)[C@@H](Cc1c[nH]c2ccccc12)NC(=O)[C@H](Cc1ccc(O)cc1)NC(=O)[C@H](CO)NC(=O)[C@H](Cc1c[nH]c2ccccc12)NC(=O)[C@H](Cc1ccccc1)NC(C)=O`, the Kb is 9.55 nM. Regarding `CCNC(=O)[C@@H]1CCCN1C(=O)[C@H](CCCN=C(N)N)NC(=O)[C@H](CC(C)C)NC(=O)[C@@H](CCCCNC(=O)c1cccnc1)NC(=O)[C@H](Cc1ccc(O)cc1)N(C)C(=O)[C@H](CO)NC(=O)[C@@H](Cc1c[nH]c2ccccc12)NC(=O)CCc1ccc(F)cc1`, the Kb is 0.0347 nM. For `CCNC(=O)[C@@H]1CCCN1C(=O)[C@H](CCCN=C(N)N)NC(=O)[C@H](CC(C)C)NC(=O)[C@@H](Cc1c[nH]c2ccccc12)NC(=O)[C@H](Cc1ccc(O)cc1)N(C)C(=O)[C@H](CO)NC(=O)[C@@H](Cc1cccc2ccccc12)NC(=O)CCc1ccc(Br)cc1`, the Kb is 0.00631 nM.

For `CCNC(=O)[C@@H]1CCCN1C(=O)[C@H](CCCN=C(N)N)NC(=O)[C@H](CC(C)C)NC(=O)[C@@H](Cc1c[nH]c2ccccc12)NC(=O)[C@H](Cc1ccc(O)cc1)NC(=O)[C@H](CO)NC(=O)[C@H](Cc1c[nH]c2ccccc12)NC(=O)CCc1ccc(OC)cc1`, the Kb is 2.4 nM. Take `CCNC(=O)[C@@H]1CCCN1C(=O)[C@H](CCCN=C(N)N)NC(=O)[C@H](CC(C)C)NC(=O)[C@@H](Cc1c[nH]c2ccccc12)NC(=O)[C@H](Cc1ccc(O)cc1)N(C)C(=O)[C@H](CO)NC(=O)[C@@H](Cc1c[nH]c2ccccc12)NC(=O)CCc1ccc(Cl)cc1`: the Kb is 0.00398 nM. For `CCNC(=O)[C@@H]1CCCN1C(=O)[C@H](CCCN=C(N)N)NC(=O)[C@H](CC(C)C)NC(=O)[C@@H](CCCCNC(=O)c1cccnc1)NC(=O)[C@H](Cc1ccc(O)cc1)NC(=O)[C@H](CO)NC(=O)[C@@H](Cc1c[nH]c2ccccc12)NC(=O)CCc1ccc(F)cc1` the value was 0.0955 nM; for `CCNC(=O)[C@@H]1CCCN1C(=O)[C@H](CCCN=C(N)N)NC(=O)[C@H](CC(C)C)NC(=O)[C@@H](CCCCNC(=O)c1cccnc1)NC(=O)[C@H](Cc1ccc(O)cc1)N(C)C(=O)[C@H](CO)NC(=O)[C@@H](Cc1c[nH]c2ccccc12)NC(=O)CCc1cccc(F)c1`, 0.0871 nM; for `CCNC(=O)[C@@H]1CCCN1C(=O)[C@H](CCCN=C(N)N)NC(=O)[C@H](CC(C)C)NC(=O)[C@@H](Cc1c[nH]c2ccccc12)NC(=O)[C@H](Cc1ccc(O)cc1)NC(=O)[C@@H]1CC(O)CN1C(=O)[C@@H](Cc1c[nH]c2ccccc12)NC(=O)CCc1ccc(F)cc1` (stereo partly drawn), 20.9 nM.

`CCNC(=O)[C@@H]1CCCN1C(=O)[C@H](CCCN=C(N)N)NC(=O)[C@H](CC(C)C)NC(=O)[C@@H](Cc1c[nH]c2ccccc12)NC(=O)[C@H](Cc1ccc(O)cc1)NC(=O)[C@H](CO)NC(=O)[C@H](Cc1cccc2ccccc12)NC(=O)CCc1ccc(F)cc1`: the Kb is 0.00501 nM. For `CC(C)C[C@H](NC(=O)[C@@H](CCCCNC(=O)c1cccnc1)NC(=O)[C@H](Cc1ccc(O)cc1)N(C)C(=O)[C@H](CO)NC(=O)[C@@H](Cc1cccc2ccccc12)NC(=O)CCc1ccc(F)cc1)C(=O)N[C@@H](CCCCNC(C)C)C(=O)N1CCC[C@H]1C(N)=O` the value was 0.00692 nM; for `CCNC(=O)[C@@H]1CCCN1C(=O)[C@H](CCCN=C(N)N)NC(=O)[C@H](CC(C)C)NC(=O)[C@@H](Cc1c[nH]c2ccccc12)NC(=O)[C@H](Cc1ccc(O)cc1)NC(=O)[C@H](CO)N(C)C(=O)[C@@H](Cc1c[nH]c2ccccc12)NC(=O)CCc1ccc(F)cc1`, 0.115 nM; for `CCNC(=O)[C@@H]1CCCN1C(=O)[C@H](CCCN=C(N)N)NC(=O)[C@H](CC(C)C)NC(=O)[C@@H](CCCCNC(=O)c1cccnc1)NC(=O)[C@H](Cc1ccc(O)cc1)NC(=O)[C@H](CO)NC(=O)[C@H](Cc1c[nH]c2ccccc12)NC(=O)CCc1ccc(F)cc1`, 20.9 nM. `CCNC(=O)[C@@H]1CCCN1C(=O)[C@H](CCCN=C(N)N)NC(=O)[C@H](CC(C)C)NC(=O)[C@@H](Cc1c[nH]c2ccccc12)NC(=O)[C@H](Cc1ccc(O)cc1)NC(=O)[C@H](CO)NC(=O)[C@@H](Cc1c[nH]c2ccccc12)NC(=O)CCc1ccc(Cl)cc1`: the Kb is 0.166 nM. Take `CCNC(=O)[C@@H]1CCCN1C(=O)[C@H](CCCN=C(N)N)NC(=O)[C@H](CC(C)C)NC(=O)[C@@H](CCCCNC(=O)c1cccnc1)NC(=O)[C@H](Cc1ccc(O)cc1)N(C)C(=O)[C@H](CO)NC(=O)[C@@H](Cc1c[nH]c2ccccc12)NC(=O)CCc1ccc(Cl)cc1`: the Kb was 0.0158 nM. For `CCNC(=O)[C@@H]1CCCN1C(=O)[C@H](CCCN=C(N)N)NC(=O)[C@H](CC(C)C)NC(=O)[C@@H](Cc1c[nH]c2ccccc12)NC(=O)[C@H](Cc1ccc(O)cc1)NC(=O)[C@H](CO)NC(=O)[C@@H](Cc1c[nH]c2ccccc12)NC(=O)CCc1ccc(F)c(F)c1`, the Kb is 0.0355 nM.

Values taken from ChEMBL document CHEMBL1127659, “In vitro and in vivo activities of reduced-size antagonists of luteinizing hormone-releasing hormone” (J Med Chem, 1994).
